Source: paper PMC7376976 (Bioorganic & medicinal chemistry letters, 2020)

Tests used:
ΔFosB/JunD heterodimer = target: T1, ΔFosB/JunD heterodimer (Homo sapiens, UniProt P17535+P53539); assay type: binding
T1 sequence (P53539 1-237 isoform P53539-11): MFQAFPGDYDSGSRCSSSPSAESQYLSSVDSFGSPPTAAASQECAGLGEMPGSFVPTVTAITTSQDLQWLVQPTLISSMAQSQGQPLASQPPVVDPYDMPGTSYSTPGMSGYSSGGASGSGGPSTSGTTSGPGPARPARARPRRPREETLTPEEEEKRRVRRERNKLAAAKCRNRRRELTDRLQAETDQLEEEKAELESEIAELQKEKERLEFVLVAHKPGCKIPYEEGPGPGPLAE
T1 sequence (P17535 1-347): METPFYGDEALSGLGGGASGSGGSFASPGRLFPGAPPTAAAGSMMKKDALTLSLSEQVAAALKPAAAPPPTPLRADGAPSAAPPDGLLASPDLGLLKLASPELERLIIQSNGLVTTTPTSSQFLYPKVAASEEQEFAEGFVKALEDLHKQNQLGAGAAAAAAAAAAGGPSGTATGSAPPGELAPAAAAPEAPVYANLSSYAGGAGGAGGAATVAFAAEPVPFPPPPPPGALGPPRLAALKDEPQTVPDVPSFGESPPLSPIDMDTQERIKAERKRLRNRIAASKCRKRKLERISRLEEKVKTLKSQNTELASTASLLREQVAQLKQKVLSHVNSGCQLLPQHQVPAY
How it was run: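 Annealed 19-mer cdk5 AP-1 duplex, TAMRA-labelled at both 5′ ends, used at 25 nM in 20 mM HEPES pH 7.5, 150 mM NaCl. Added to test compound (10 concentrations, 0–200 μM, quadruplicate) for 5 min, then ΔFosB/JunD at 280 nM (as monomers) for 15 min. FP read at excitation 530/540 nm, emission 590 nm. Oligo-only wells set 100% inhibition. Four-parameter IC50; mean ± SD of two days.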

ΔFosB homodimer = target: T2, ΔFosB homodimer (Homo sapiens, UniProt P53539); assay type: binding
T2 sequence (P53539 1-237 isoform P53539-11): T1 sequence (P53539 1-237 isoform P53539-11)
How it was run: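 Test compound serially diluted (10 concentrations, 0–200 μM, quadruplicate). Annealed 19-mer cdk5 AP-1 duplex, TAMRA-labelled at both 5′ ends, added at 25 nM in 20 mM HEPES pH 7.5, 50 mM NaCl for 5 min. ΔFosB then added at 320 nM (as monomers) for 15 min. FP read at excitation 530 or 540 nm, emission 590 nm. Four-parameter IC50; mean ± SD of two independent days.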

Row | activity in FP-assay against ΔFosB/JunD heterodimers (in words) (ΔFosB/JunD heterodimer) | activity in FP-assay against ΔFosB homodimers (in words) (ΔFosB homodimer) | Structure (SMILES)
1 | little activity even at 100 μM or higher | little activity even at 100 μM or higher | Cc1cccc2c3c(c(C(=O)O)nc12)CCC3 [Compound 21]
2 | lacked significant activity | lacked significant activity | COc1cccc2c1NC(C(=O)O)C1CCCC21 (stereo not shown) [Compound 14]

Second part, the compound before the results:

Row | Structure (SMILES) | activity in FP-assay against ΔFosB/JunD heterodimers (in words) (ΔFosB/JunD heterodimer) | activity in FP-assay against ΔFosB homodimers (in words) (ΔFosB homodimer)
3 | COc1cccc2c1N(C(C)=O)C(C(=O)O)C1CC=CC21 (stereo not shown) [Compound 13] | lacked significant activity | lacked significant activity
4 | COc1cc(OC)c2c(C(=O)O)nc3c(OC)cccc3c2c1 [Compound 25] | lacked activity | lacked activity
5 | CCOC(=O)c1nc2c(C)cccc2c2c1CCC2 [Compound 20] | little activity even at 100 μM or higher | little activity even at 100 μM or higher
